Reference: ChEMBL document CHEMBL3046733, “Comparative toxicity of selected organophosphate insecticides against resistant and susceptible clones of the greenbug, Schizaphis graminum (Homoptera: aphididae)” (J Agric Food Chem, 2000)
Values after ≈ are worked out from the molar mass of the structure shown.

Key:
Schizaphis graminum [1] = assay: Insecticidal activity against organophosphate-resistant clone of Schizaphis graminum OR1 adult or last-instar nymphs assessed as insect mortality after 8 hr; type: functional; settings: OR1, 8 h
Schizaphis graminum [2] = assay: Insecticidal activity against organophosphate-resistant clone of Schizaphis graminum OR2 adult or last-instar nymphs assessed as insect mortality after 8 hr; type: functional; settings: OR2, 8 h
Schizaphis graminum [3] = assay: Resistance index, ratio of LC50 for organophosphate-resistant clone of Schizaphis graminum OR1 adult or last-instar nymphs to LC50 for organophosphate-susceptible clone of Schizaphis graminum OSS adult or last-instar nymphs; type: functional; design: reference not given here
Schizaphis graminum [4] = assay: Resistance index, ratio of LC50 for organophosphate-resistant clone of Schizaphis graminum OR2 adult or last-instar nymphs to LC50 for organophosphate-susceptible clone of Schizaphis graminum OSS adult or last-instar nymphs; type: functional; design: reference not given here
Schizaphis graminum [5] = assay: Insecticidal activity against organophosphate-susceptible clone of Schizaphis graminum OSS adult or last-instar nymphs assessed as insect mortality after 8 hr; type: functional
[6] = biological target: Acetylcholinesterase (Schizaphis graminum) (UniProt Q9BMJ1); assay: Resistance index, ratio of bimolecular rate constant Ki for AChE in rganophosphate-resistant clone of Schizaphis graminum OR2 to bimolecular rate constant Ki for AChE in organophosphate-susceptible clone of Schizaphis graminum OSS
Acetylcholinesterase [7] = biological target: T1, Acetylcholinesterase (Schizaphis graminum, UniProt Q9BMJ1); assay: Inhibition of AChE in organophosphate-resistant clone of Schizaphis graminum OR1 adult or last-instar nymphs homogenates assessed as bimolecular rate constant pre-incubated with compound for 2 min at 25 degC before addition of ATC and DTNB solution
How it was run: (§1)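 Clones mass-reared on whole sorghum plants (hybrid NC+ 160) at 25 ± 2 °C with a 16:8 h L/D photoperiod. Greenbug AChE was preincubated with an organophosphate oxon inhibitor for 2 min at 25 °C. Residual AChE activity was then measured as a percentage of an inhibitor-free control.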

[8] = biological target: Acetylcholinesterase (Schizaphis graminum) (UniProt Q9BMJ1); assay: Resistance index, ratio of bimolecular rate constant Ki for AChE in rganophosphate-resistant clone of Schizaphis graminum OR1 to bimolecular rate constant Ki for AChE in organophosphate-susceptible clone of Schizaphis graminum OSS
Acetylcholinesterase [9] = biological target: T1, Acetylcholinesterase; assay: Inhibition of AChE in organophosphate-resistant clone of Schizaphis graminum OR2 adult or last-instar nymphs homogenates assessed as bimolecular rate constant pre-incubated with compound for 2 min at 25 degC before addition of ATC and DTNB solution; how it was run: as §1
Acetylcholinesterase [10] = biological target: T1, Acetylcholinesterase; assay: Inhibition of AChE in organophosphate-susceptible clone of Schizaphis graminum OSS adult or last-instar nymphs homogenates assessed as bimolecular rate constant pre-incubated with compound for 2 min at 25 degC before addition of ATC and DTNB solution; how it was run: as §1

T1 sequence (Q9BMJ1 whole entry): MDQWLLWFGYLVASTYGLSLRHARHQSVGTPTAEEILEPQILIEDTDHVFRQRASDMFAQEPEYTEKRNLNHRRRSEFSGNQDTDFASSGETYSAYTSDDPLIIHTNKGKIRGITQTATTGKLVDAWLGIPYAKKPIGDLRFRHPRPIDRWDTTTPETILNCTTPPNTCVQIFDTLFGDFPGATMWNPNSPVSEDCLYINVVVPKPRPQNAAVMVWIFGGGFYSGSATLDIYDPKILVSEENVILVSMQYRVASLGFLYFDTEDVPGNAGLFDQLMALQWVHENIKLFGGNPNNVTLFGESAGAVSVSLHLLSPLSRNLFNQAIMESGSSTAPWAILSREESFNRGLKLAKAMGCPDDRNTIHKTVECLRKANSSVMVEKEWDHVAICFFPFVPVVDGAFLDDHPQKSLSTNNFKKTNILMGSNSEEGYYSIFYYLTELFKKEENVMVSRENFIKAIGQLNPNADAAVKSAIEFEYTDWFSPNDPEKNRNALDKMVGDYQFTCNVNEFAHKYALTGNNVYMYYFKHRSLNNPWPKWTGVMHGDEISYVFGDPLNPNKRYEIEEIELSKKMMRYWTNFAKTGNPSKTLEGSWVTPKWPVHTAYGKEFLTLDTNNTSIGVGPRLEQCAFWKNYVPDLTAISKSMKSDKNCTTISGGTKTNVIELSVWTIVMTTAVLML
Acetylcholinesterase (Schizaphis graminum), sequence (Q9BMJ1 as listed by the source): as the sequence (Q9BMJ1 whole entry) above

| SMILES | LC50 (Schizaphis graminum [1]) | LC50 (Schizaphis graminum [2]) | RatioLC50 (Schizaphis graminum [3]) | RatioLC50 (Schizaphis graminum [4]) | LC50 (Schizaphis graminum [5]) | Ratio [6] | Ki (Acetylcholinesterase [7]) | Ratio [8] | Ki (Acetylcholinesterase [9]) | Ki (Acetylcholinesterase [10]) |
| --- | --- | --- | --- | --- | --- | --- | --- | --- | --- | --- |
| CCOP(=S)(OCC)Oc1nc(Cl)c(Cl)cc1Cl [CHLORPYRIFOS] | 0.39 µg/mL (≈ 1.11 µM) | 1.96 µg/mL (≈ 5.59 µM) | 10.6 | 53.8 | 0.036 µg/mL (≈ 0.103 µM) | – | – | – | – | – |
| COP(=O)(OC)Oc1ccc([N+](=O)[O-])cc1 [DIMETHYL 4-NITROPHENYL PHOSPHATE] | – | – | – | – | – | 2.2 | 1.35 M⁻¹ min⁻¹ | 2.1 | 1.3 M⁻¹ min⁻¹ | 2.9 M⁻¹ min⁻¹ |
| CCOP(=S)(OCC)SCCSCC [DISULFOTON] | 6.37 µg/mL (≈ 23.2 µM) | 15.1 µg/mL (≈ 55 µM) | 39.6 | 93.7 | 0.16 µg/mL (≈ 0.583 µM) | – | – | – | – | – |
| COP(=S)(OC)Oc1ccc([N+](=O)[O-])cc1 [METHYL PARATHIONE] | 0.34 µg/mL (≈ 1.29 µM) | 1.27 µg/mL (≈ 4.83 µM) | 11.1 | 41.3 | 0.031 µg/mL (≈ 0.118 µM) | – | – | – | – | – |
| CNC(=O)CSP(=O)(OC)OC [Omethoate] | 8.01 µg/mL (≈ 37.6 µM) | 6.28 µg/mL (≈ 29.5 µM) | 38.9 | 30.6 | 0.21 µg/mL (≈ 0.985 µM) | 3.5 | 1.24 M⁻¹ min⁻¹ | 3.8 | 1.33 M⁻¹ min⁻¹ | 4.62 M⁻¹ min⁻¹ |
| CCOP(=O)(OCC)Oc1ccc([N+](=O)[O-])cc1 [PARAOXON] | – | – | – | – | – | 2 | 0.81 M⁻¹ min⁻¹ | 1.8 | 0.72 M⁻¹ min⁻¹ | 1.42 M⁻¹ min⁻¹ |
| CCOP(=S)(OCC)Oc1ccc([N+](=O)[O-])cc1 [PARATHION] | 8.07 µg/mL (≈ 27.7 µM) | 64.8 µg/mL (≈ 222 µM) | 40.8 | 326.9 | 0.2 µg/mL (≈ 0.687 µM) | – | – | – | – | – |
| CCOP(=O)(OCC)SCCSCC [demeton S] | – | – | – | – | – | 1.3 | 2.62 M⁻¹ min⁻¹ | 1.3 | 2.68 M⁻¹ min⁻¹ | 3.45 M⁻¹ min⁻¹ |
| CCSCCSP(=O)(OC)OC [demeton-S-methyl] | – | – | – | – | – | – | 4.11 M⁻¹ min⁻¹ | – | 4.35 M⁻¹ min⁻¹ | 6.04 M⁻¹ min⁻¹ |
